This note sets out measurements from ChEMBL document CHEMBL1136779 (J Med Chem, 2003).

Data set [1] in a line: Half-life period (prodrug) was determined. In kind it is ADME. In short, it runs like this:
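Aqueous stability: 100 µM compound in CPG2 assay buffer (100 mM Tris-HCl pH 7.3, 260 µM ZnCl₂). Remaining parent measured by isocratic reverse-phase HPLC (10 mM ammonium acetate pH 5.0/methanol, UV 250 or 265-275 nm) at several times. Half-life from one-phase exponential decay fit. Labile compounds instead followed by absorbance change over 3 min; t½ = 0.69/rate constant.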

For data set [2], the target named is T1, Carboxypeptidase G2 (Pseudomonas aeruginosa (strain ATCC 15692 / PAO1 / 1C / PRS 101 / LMG12228)) (UniProt Q9I056).
T1 sequence (whole entry): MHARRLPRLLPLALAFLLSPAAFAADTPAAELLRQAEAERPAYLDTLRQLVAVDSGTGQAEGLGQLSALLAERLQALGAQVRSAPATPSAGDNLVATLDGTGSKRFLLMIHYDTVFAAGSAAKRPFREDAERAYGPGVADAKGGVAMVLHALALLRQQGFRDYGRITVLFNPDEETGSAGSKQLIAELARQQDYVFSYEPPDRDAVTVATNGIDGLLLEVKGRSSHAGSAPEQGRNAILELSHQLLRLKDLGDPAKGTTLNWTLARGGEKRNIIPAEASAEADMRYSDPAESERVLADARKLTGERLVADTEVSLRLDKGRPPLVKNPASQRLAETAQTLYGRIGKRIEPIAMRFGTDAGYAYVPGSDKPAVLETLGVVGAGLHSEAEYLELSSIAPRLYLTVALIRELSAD
The data set can be described thus: (§1) The kinetics of activation of the self-immolative prodrug by Carboxypeptidase G2 was measured. In short, it runs like this:
(§2)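 CPG2 (50 mU) with prodrug 5-50 µM in 5 µM steps in CPG2 assay buffer (100 mM Tris-HCl pH 7.3, 260 µM ZnCl₂), 37 °C. Remaining prodrug quantified by HPLC at 0, 5, 10, 15 and 20 min; Km and kcat derived.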

The target of data set [3] is T1, Carboxypeptidase G2 (Pseudomonas aeruginosa (strain ATCC 15692 / PAO1 / 1C / PRS 101 / LMG12228)). The data set can be described thus: Ratio of kinetic constants Kcat and Km was determined against Carboxypeptidase G2. In short, it runs like this:
as §2

Data set [4] has as its system WiDr. The data set can be described thus: Cytotoxicity in WiDr cells expressing surface-tethered carboxypeptidase G2 (CPG2). In kind it is functional, cell-based. The settings on record: Homo sapiens. In short, it runs like this: (§3)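 WiDr cells stably expressing surface-tethered CPG2 (stCPG2(Q)3) or β-galactosidase control; 2 × 10⁶ cells seeded, confluent after 48 h. Compound in DMSO stock diluted in medium, re-added at similar concentration after 1 h, further 20 h exposure. Cells reseeded in quadruplicate at ~2 × 10³/well, grown until controls confluent; SRB stain, 590 nm. IC50 from log dose-response sigmoid fit.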

Data set [5] concerns WiDr. The data set can be described thus: Cytotoxicity in WiDr cells expressing beta-galactosidase control. In kind it is functional, cell-based. The settings on record: Homo sapiens. The method in brief:
as §3

The nature of data set [6]: Ratio of the half-life period of the prodrug and the drug was determined. In kind it is ADME.
The test system of data set [7] is WiDr. The data set can be described thus: Compound was tested for cytotoxicity in WiDr cells engineered for stable expression of beta-galactosidase. In kind it is functional, cell-based. The settings on record: Homo sapiens. In short, it runs like this: as §3
The test system of data set [8] is WiDr. The data set can be described thus: Compound was tested for cytotoxicity in WiDr cells engineered for stable expression of surface-tethered CPG2. In kind it is functional, cell-based. The settings on record: Homo sapiens. The method in brief:
as §3

Compound in data set [9]: CN(C(=O)OCc1ccc(NC(=O)N[C@@H](CCC(=O)O)C(=O)O)cc1)c1ccc(N(CCCl)CCCl)cc1
Described as §1. The method in brief:
as §2

Compound in data set [10]: CN(C(=O)OCc1ccc(OC(=O)N[C@@H](CCC(=O)O)C(=O)O)cc1)c1ccc(N(CCCl)CCCl)cc1
The data set is described as §1. In short, it runs like this:
as §2

Compound in data set [11]: O=C(O)CC[C@H](NC(=O)Nc1ccc(CO)cc1)C(=O)O
The data set is described as §1. In short, it runs like this:
as §2

Compound in data set [12]: O=C(O)CC[C@H](NC(=O)Nc1ccc(COC(=O)Nc2ccc(N(CCCl)CCCl)cc2)cc1)C(=O)O
The description is as §1. In short, it runs like this: as §2

Compound in data set [13]: O=C(O)CC[C@H](NC(=O)Nc1ccc(COC(=O)Nc2ccccc2N(CCCl)CCCl)cc1)C(=O)O
Described as §1. In short, it runs like this: as §2

Compound in data set [14]: O=C(O)CC[C@H](NC(=O)Oc1ccc(CO)cc1)C(=O)O
Described as §1. The method in brief:
as §2

Compound in data set [15]: O=C(O)CC[C@H](NC(=O)Oc1ccc(COC(=O)Nc2ccc(N(CCCl)CCCl)cc2)cc1)C(=O)O
The description is as §1. In short, it runs like this: as §2

Compound in data set [16]: O=C(O)CC[C@H](NC(=O)Oc1ccc(COC(=O)Nc2ccccc2N(CCCl)CCCl)cc1)C(=O)O
Described as §1. In short, it runs like this:
as §2

Some results are limits rather than exact numbers.

Take `O=C(O)CC[C@H](NC(=O)Oc1ccc(COC(=O)Nc2ccccc2N(CCCl)CCCl)cc1)C(=O)O`: in data set [1], the T1/2 worked out at 146.3 min. Also, the k cat in data set [2] turned out to be 4.27 s⁻¹. Further, the k cat/Km in [3] worked out at 4.14. Moreover, the IC50 was determined as 28.1 µM in the data set on WiDr [4] and 38.1 µM in the data set with WiDr [5]. In addition, the Ratio in data set [6] is reported as 11.9.
On to `O=C(O)CC[C@H](NC(=O)Nc1ccc(COC(=O)Nc2ccc(N(CCI)CCI)cc2)cc1)C(=O)O`, for which, in data set [1], the T1/2 is recorded as 0.97 min. Further, the IC50 in the data set with WiDr [4] stood at 1.8 µM; with WiDr [5] it was 180 µM. In data set [6], the Ratio amounted to 1.9.
As for `O=C(O)CC[C@H](NC(=O)Nc1ccc(COC(=O)Nc2ccccc2N(CCI)CCI)cc1)C(=O)O`, the T1/2 in data set [1] is 2.7 min. In addition, the figures for the IC50 in the data set on WiDr [4] and in the data set with WiDr [5] were 3 µM and 149 µM, respectively.
As for `O=C(O)CC[C@H](NC(=O)Oc1ccc(COC(=O)Nc2ccccc2N(CCBr)CCBr)cc1)C(=O)O`, the T1/2 in data set [1] is recorded as 3.74 min. The IC50 amounted to 95.2 µM with WiDr [4] and 183 µM in the data set on WiDr [5]. Further, the Ratio in data set [6] is listed as 3.5.
`O=C(O)CC[C@H](NC(=O)Nc1ccc(COC(=O)Nc2ccccc2N(CCCl)CCCl)cc1)C(=O)O`: in data set [1], the T1/2 is recorded as 107.5 min. Further, the k cat in [2] was 2.92 s⁻¹. In addition, the k cat/Km in data set [3] is 5.31. The IC50 with WiDr [4] came out at 4.5 µM; in the data set on WiDr [5], 21.1 µM. For the same molecule, the Ratio in data set [6] is reported as 13.9.
As to `CN(C(=O)OCc1ccc(NC(=O)N[C@@H](CCC(=O)O)C(=O)O)cc1)c1ccc(N(CCBr)CCBr)cc1`, the T1/2 in data set [1] is listed as 2.8 min. Further, in the data set on WiDr [4], the IC50 turned out to be 4.1 µM. The Ratio in data set [6] was 1.
For the molecule `O=C(O)CC[C@H](NC(=O)Nc1ccc(COC(=O)Nc2ccc(N(CCBr)CCBr)cc2)cc1)C(=O)O`, in data set [1], the T1/2 was found to be 0.85 min. Moreover, the IC50 in the data set with WiDr [4] is 3.1 µM; with WiDr [5] it was 205 µM. The Ratio in data set [6] was determined as 0.4.
With `O=C(O)CC[C@H](NC(=O)Nc1ccc(COC(=O)Nc2ccccc2N(CCBr)CCBr)cc1)C(=O)O`, the T1/2 in data set [1] was 3 min. In addition, the IC50 is 4.7 µM in the data set with WiDr [4] and 118 µM with WiDr [5]. Further, the Ratio in data set [6] is recorded as 3.5.
With `CN(C(=O)OCc1ccc(OC(=O)N[C@@H](CCC(=O)O)C(=O)O)cc1)c1ccc(N(CCCl)CCCl)cc1`, the T1/2 in data set [1] amounted to 173.6 min. In addition, in [2], the k cat was 4.32 s⁻¹. In [3], the k cat/Km amounted to 1.78. Moreover, the IC50 stood at 1.7 µM in the data set on WiDr [4] and 19.6 µM in the data set with WiDr [5]. Also, the Ratio in [6] is recorded as 20.6.
Turning to `CN(C(=O)OCc1ccc(OC(=O)N[C@@H](CCC(=O)O)C(=O)O)cc1)c1ccc(N(CCI)CCI)cc1`, in [1], the T1/2 is listed as 4.6 min. The values for the IC50 in the data set with WiDr [4] and in the data set on WiDr [5] were 2.6 µM and 21.5 µM, respectively. In [6], the Ratio is recorded as 7.7.
For the molecule `CN(C(=O)OCc1ccc(NC(=O)N[C@@H](CCC(=O)O)C(=O)O)cc1)c1ccc(N(CCCl)CCCl)cc1`, the T1/2 in [1] is reported as 173.6 min. For the same molecule, the k cat in data set [2] turned out to be 5.5 s⁻¹. For the same molecule, the k cat/Km in data set [3] was 0.91. The figures for the IC50 in the data set with WiDr [4] and with WiDr [5] were 2.5 µM and 39.7 µM, respectively. Also, the Ratio in [6] is 20.9.
Consider `CS(=O)(=O)OCCN(CCOS(C)(=O)=O)c1ccccc1NC(=O)OCc1ccc(OC(=O)N[C@@H](CCC(=O)O)C(=O)O)cc1`, for which the T1/2 in data set [1] is listed as 10.8 min. In addition, the results for the 50% inhibitory concentration (IC50) in the data set on WiDr [4] and with WiDr [5] were 40 µM and 208 µM, respectively.
With `O=C(O)CC[C@H](NC(=O)Oc1ccc(CO)cc1)C(=O)O`, the k cat in data set [2] was found to be 140 s⁻¹. Besides, in [3], the k cat/Km amounted to 82.3.
Regarding `O=C(O)CC[C@H](NC(=O)Nc1ccc(COC(=O)Nc2ccc(N(CCCl)CCCl)cc2)cc1)C(=O)O`, the k cat in data set [2] was 10 s⁻¹.
With `CN(C(=O)OCc1ccc(NC(=O)N[C@@H](CCC(=O)O)C(=O)O)cc1)c1ccc(N(CCI)CCI)cc1`, the T1/2 in data set [1] is 3.9 min. Also, the IC50 with WiDr [4] was 1.5 µM. Also, the Ratio in data set [6] was 6.5.
For the molecule `CN(C(=O)OCc1ccc(OC(=O)N[C@@H](CCC(=O)O)C(=O)O)cc1)c1ccc(N(CCBr)CCBr)cc1`, the T1/2 in [1] turned out to be 2.7 min. Besides, the figures for the IC50 with WiDr [4] and in the data set with WiDr [5] were 3.6 µM and 27.2 µM, respectively. Besides, in [6], the Ratio came to 1.
Take `CS(=O)(=O)OCCN(CCCl)c1ccccc1NC(=O)OCc1ccc(OC(=O)N[C@@H](CCC(=O)O)C(=O)O)cc1`: the T1/2 in data set [1] was 10 min. Besides, the figures for the IC50 with WiDr [4] and in the data set with WiDr [5] were 28.5 µM and 148 µM, respectively.
With `O=C(O)CC[C@H](NC(=O)Oc1ccc(COC(=O)Nc2ccccc2N(CCI)CCI)cc1)C(=O)O`, the T1/2 in data set [1] is given as 2.1 min. Further, the IC50 with WiDr [4] came out at 19 µM; in the data set on WiDr [5], 73.3 µM.
Regarding `O=C(O)CC[C@H](NC(=O)Nc1ccc(CO)cc1)C(=O)O`, in [2], the k cat came to 65.4 s⁻¹. Also, the k cat/Km in data set [3] is 21.1.
Regarding `O=C(O)CC[C@H](NC(=O)Oc1ccc(COC(=O)Nc2ccc(N(CCBr)CCBr)cc2)cc1)C(=O)O`, the T1/2 in data set [1] was 0.9 min. For the same molecule, the results for the IC50 in the data set with WiDr [4] and in the data set with WiDr [5] were 2.6 µM and 99.7 µM, respectively. The Ratio in [6] came out at 0.4.
In the case of `CS(=O)(=O)OCCN(CCCl)c1ccc(C(=O)N[C@@H](CCC(=O)O)C(=O)O)cc1`, the T1/2 in data set [1] was 59 min. Moreover, the IC50 is 3230 µM in the data set with WiDr [7] and 100 µM in the data set on WiDr [8]. In addition, in data set [6], the Ratio is listed as 2.3.
Consider `O=C(O)CC[C@H](NC(=O)Oc1ccc(COC(=O)Nc2ccc(N(CCI)CCI)cc2)cc1)C(=O)O`, for which the T1/2 in data set [1] amounted to 0.98 min. Further, the IC50 turned out to be 1.3 µM in the data set with WiDr [4] and 53.6 µM with WiDr [5]. The Ratio in data set [6] came out at 2.
Turning to `O=C(O)CC[C@H](NC(=O)Oc1ccc(COC(=O)Nc2ccc(N(CCCl)CCCl)cc2)cc1)C(=O)O`, the k cat in data set [2] was below 10 s⁻¹.

B1: Carboxypeptidase G2 (Pseudomonas aeruginosa (strain ATCC 15692 / PAO1 / 1C / PRS 101 / LMG12228)), Q9I056 (protein)
chain: T1 sequence (whole entry)
Take B1: the Km in [9] was 6.05 µM; in [10], 2.43 µM; in data set [11], 3.1 µM; in data set [12], below 5 µM; in data set [13], 0.55 µM; in data set [14] it was 1.7 µM. The Km in data set [15] was below 5 µM; in data set [16] it was 1.02 µM.
